Legend:
[1] = biological target: Dual specificity protein kinase CLK1 (Mus musculus, UniProt P22518); test: Inhibition of GST-tagged mouse recombinant CLK1 expressed in Escherichia coli using GRSRSRSRSRSR as substrate
[2] = biological target: Glycogen synthase kinase-3 (Sus scrofa, UniProt B2LUN4+I6LNT8); test: Inhibition of porcine brain GSK3alpha/beta using GS1 as substrate
Procedure, shortened: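 Native GSK-3α/β purified from porcine brain, assayed as for CDK1. Buffer A pH 7.5 with heparin and BSA, 30 °C, 15 μM [γ-33P]ATP, phosphorylated GS-1 peptide as substrate. Read by P81 paper capture and scintillation counting. Activity as % of uninhibited control after blank subtraction.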

[3] = Inhibition of starfish oocyte CDK1/cyclin B using [gamma 33P]ATP after 30 mins by scintillation counting; design: species or system Asteroidea
Procedure, shortened: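 Native starfish M-phase oocyte CDK1/cyclin B, or recombinant human CDK5/p25, in buffer A pH 7.5 with heparin and BSA. Substrate histone H1 25 μg with 15 μM [γ-33P]ATP, 30 min at 30 °C. Stopped on P81 paper, washed in 1% phosphoric acid, counted by scintillation. Blank subtracted; % of maximal activity; DMSO dilution controls.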

[4] = biological target: Dual specificity tyrosine-phosphorylation-regulated kinase 1A (Rattus norvegicus, UniProt Q63470); test: Inhibition of GST-tagged rat recombinant DYRK1A expressed in Escherichia coli using KKISGRLSPIMTEQ as substrate
[5] = biological target: Cyclin-dependent kinase 5/CDK5 activator 1 (Homo sapiens, UniProt Q00535); test: Inhibition of human recombinant CDK5/p25 using [gamma 33P]ATP after 30 mins by scintillation counting; assay type: protein-complex assay
Cyclin-dependent kinase 5/CDK5 activator 1, sequence (Q00535 whole entry): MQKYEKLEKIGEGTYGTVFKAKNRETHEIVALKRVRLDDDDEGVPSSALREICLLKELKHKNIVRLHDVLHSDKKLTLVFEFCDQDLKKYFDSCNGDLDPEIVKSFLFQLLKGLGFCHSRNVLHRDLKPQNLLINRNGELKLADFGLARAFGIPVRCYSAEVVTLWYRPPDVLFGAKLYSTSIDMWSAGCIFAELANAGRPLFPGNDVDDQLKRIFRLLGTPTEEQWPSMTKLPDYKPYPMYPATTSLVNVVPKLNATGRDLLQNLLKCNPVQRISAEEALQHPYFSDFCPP
Cyclin-dependent kinase 5/CDK5 activator 1, sequence (Q15078 whole entry, further chain): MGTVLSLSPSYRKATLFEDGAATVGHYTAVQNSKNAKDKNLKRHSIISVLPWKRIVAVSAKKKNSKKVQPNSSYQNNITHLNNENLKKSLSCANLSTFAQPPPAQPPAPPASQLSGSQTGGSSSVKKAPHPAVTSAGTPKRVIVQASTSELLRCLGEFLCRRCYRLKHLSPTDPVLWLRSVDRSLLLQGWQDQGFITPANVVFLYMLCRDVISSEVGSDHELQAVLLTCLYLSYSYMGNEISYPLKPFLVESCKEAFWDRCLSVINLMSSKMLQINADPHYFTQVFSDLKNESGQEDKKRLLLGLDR
Procedure, shortened: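 Native starfish M-phase oocyte CDK1/cyclin B, or recombinant human CDK5/p25, in buffer A pH 7.5 with heparin and BSA. Stopped on P81 paper, washed in 1% phosphoric acid, counted by scintillation. Blank subtracted; % of maximal activity; DMSO dilution controls.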

Dual specificity protein kinase CLK1, sequence (P22518 whole entry): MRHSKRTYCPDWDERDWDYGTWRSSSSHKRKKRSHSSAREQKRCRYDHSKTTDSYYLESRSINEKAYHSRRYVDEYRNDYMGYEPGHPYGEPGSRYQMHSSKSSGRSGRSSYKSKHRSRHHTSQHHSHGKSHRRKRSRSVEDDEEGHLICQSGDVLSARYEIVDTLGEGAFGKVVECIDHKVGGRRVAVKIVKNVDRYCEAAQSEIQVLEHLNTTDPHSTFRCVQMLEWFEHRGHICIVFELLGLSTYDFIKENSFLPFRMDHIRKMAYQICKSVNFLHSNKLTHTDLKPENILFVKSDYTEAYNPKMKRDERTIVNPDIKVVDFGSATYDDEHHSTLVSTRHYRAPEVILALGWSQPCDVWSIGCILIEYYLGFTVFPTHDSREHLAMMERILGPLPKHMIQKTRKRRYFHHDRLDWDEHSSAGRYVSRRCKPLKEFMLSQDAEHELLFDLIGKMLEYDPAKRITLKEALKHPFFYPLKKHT

Structure (SMILES)	IC50 [1]	IC50 [2]	IC50 [4]	IC50 [5]	IC50 [3]
CCCCC[C@@H](NC)c1c(O)cc(O)c2c(=O)cc(-c3ccccc3)oc12	> 10 µM	4.1 µM	> 10 µM	0.27 µM	0.52 µM
CCCCC[C@H](NC)c1c(O)cc(O)c2c(=O)cc(-c3ccccc3)oc12	> 10 µM	> 10 µM	> 10 µM	2.1 µM	5.4 µM
O=c1cc(-c2ccccc2)oc2c(C3CCCN3)c(O)cc(O)c12 (racemic)	> 10 µM	> 10 µM	> 10 µM	1.1 µM	1.6 µM
CCCCCC(NC)c1c(O)cc(O)c2c(=O)cc(-c3ccccc3)oc12 (racemic)	> 10 µM	5.2 µM	> 10 µM	0.52 µM	1.1 µM
O=c1cc(-c2ccccc2)oc2c(C3CCCCN3)c(O)cc(O)c12 (racemic)	> 10 µM	> 10 µM	> 10 µM	5.5 µM	5 µM
CN1CC[C@H](c2c(O)cc(O)c3c(=O)cc(-c4ccccc4Cl)oc23)[C@H](O)C1 (single isomer, unassigned) [ALVOCIDIB]		0.36 µM			0.09 µM
COc1cc(O)c(C2CCCCN2C)c2oc(-c3ccccc3)cc(=O)c12 (stereo unspecified) [BUCHENAVIANINE]	> 10 µM	> 10 µM	> 10 µM	> 10 µM	> 10 µM

Continued, in another order:

IC50 [1]	IC50 [2]	IC50 [4]	IC50 [5]	Structure (SMILES)	IC50 [3]
> 10 µM	>= 10 uM	> 10 µM	0.95 µM	CN1CCCC[C@@H]1c1c(O)cc(O)c2c(=O)cc(-c3ccccc3)oc12	1.1 µM
2.1 µM	1.6 µM	> 10 µM	0.05 µM	CN1CCCC[C@H]1c1c(O)cc(O)c2c(=O)cc(-c3ccccc3)oc12	0.03 µM
> 10 µM	> 10 µM	> 10 µM	> 10 µM	COc1cc(O)c(C2CCCCN2)c2oc(-c3ccccc3)cc(=O)c12 (stereo unspecified)	> 10 µM
7.4 µM	2.6 µM	> 10 µM	0.57 µM	CN1CCC[C@@H]1c1c(O)cc(O)c2c(=O)cc(-c3ccccc3)oc12	0.39 µM
0.67 µM	0.72 µM	> 10 µM	0.04 µM	CN1CCC[C@H]1c1c(O)cc(O)c2c(=O)cc(-c3ccccc3)oc12	
1.6 µM	1.3 µM	> 10 µM	0.09 µM	CN1CCCC1c1c(O)cc(O)c2c(=O)cc(-c3ccccc3)oc12 (racemic)	0.05 µM
8.5 µM	5.1 µM	> 10 µM	1.7 µM	CN1CCCCC1c1c(O)cc(O)c2c(=O)cc(-c3ccccc3)oc12 (racemic)	0.09 µM
